High-throughput results as filed in PubChem.
PostGolgi ctrl – inhibits growth of the yeast control strain; efflux-deficient yeast background strain, growth absorbance A615, 16 h; inhibition, % at 10 µM; 98,000 tested, 5% active; AID 738
Cav3 T inh – blocks human Cav3.2 T-type calcium channel; O95180; Cav3.2-expressing cells, Fluo-4 calcium fluorescence FDSS; active compounds read low; B-score at 10 µM; 100,000 tested, 4% active;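 active means single-dose well whose peak fluorescence ratio is a statistical outlier from its plate by either plate-standardised score or position-corrected B-score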
Target sequence (O95180 whole entry, looked up): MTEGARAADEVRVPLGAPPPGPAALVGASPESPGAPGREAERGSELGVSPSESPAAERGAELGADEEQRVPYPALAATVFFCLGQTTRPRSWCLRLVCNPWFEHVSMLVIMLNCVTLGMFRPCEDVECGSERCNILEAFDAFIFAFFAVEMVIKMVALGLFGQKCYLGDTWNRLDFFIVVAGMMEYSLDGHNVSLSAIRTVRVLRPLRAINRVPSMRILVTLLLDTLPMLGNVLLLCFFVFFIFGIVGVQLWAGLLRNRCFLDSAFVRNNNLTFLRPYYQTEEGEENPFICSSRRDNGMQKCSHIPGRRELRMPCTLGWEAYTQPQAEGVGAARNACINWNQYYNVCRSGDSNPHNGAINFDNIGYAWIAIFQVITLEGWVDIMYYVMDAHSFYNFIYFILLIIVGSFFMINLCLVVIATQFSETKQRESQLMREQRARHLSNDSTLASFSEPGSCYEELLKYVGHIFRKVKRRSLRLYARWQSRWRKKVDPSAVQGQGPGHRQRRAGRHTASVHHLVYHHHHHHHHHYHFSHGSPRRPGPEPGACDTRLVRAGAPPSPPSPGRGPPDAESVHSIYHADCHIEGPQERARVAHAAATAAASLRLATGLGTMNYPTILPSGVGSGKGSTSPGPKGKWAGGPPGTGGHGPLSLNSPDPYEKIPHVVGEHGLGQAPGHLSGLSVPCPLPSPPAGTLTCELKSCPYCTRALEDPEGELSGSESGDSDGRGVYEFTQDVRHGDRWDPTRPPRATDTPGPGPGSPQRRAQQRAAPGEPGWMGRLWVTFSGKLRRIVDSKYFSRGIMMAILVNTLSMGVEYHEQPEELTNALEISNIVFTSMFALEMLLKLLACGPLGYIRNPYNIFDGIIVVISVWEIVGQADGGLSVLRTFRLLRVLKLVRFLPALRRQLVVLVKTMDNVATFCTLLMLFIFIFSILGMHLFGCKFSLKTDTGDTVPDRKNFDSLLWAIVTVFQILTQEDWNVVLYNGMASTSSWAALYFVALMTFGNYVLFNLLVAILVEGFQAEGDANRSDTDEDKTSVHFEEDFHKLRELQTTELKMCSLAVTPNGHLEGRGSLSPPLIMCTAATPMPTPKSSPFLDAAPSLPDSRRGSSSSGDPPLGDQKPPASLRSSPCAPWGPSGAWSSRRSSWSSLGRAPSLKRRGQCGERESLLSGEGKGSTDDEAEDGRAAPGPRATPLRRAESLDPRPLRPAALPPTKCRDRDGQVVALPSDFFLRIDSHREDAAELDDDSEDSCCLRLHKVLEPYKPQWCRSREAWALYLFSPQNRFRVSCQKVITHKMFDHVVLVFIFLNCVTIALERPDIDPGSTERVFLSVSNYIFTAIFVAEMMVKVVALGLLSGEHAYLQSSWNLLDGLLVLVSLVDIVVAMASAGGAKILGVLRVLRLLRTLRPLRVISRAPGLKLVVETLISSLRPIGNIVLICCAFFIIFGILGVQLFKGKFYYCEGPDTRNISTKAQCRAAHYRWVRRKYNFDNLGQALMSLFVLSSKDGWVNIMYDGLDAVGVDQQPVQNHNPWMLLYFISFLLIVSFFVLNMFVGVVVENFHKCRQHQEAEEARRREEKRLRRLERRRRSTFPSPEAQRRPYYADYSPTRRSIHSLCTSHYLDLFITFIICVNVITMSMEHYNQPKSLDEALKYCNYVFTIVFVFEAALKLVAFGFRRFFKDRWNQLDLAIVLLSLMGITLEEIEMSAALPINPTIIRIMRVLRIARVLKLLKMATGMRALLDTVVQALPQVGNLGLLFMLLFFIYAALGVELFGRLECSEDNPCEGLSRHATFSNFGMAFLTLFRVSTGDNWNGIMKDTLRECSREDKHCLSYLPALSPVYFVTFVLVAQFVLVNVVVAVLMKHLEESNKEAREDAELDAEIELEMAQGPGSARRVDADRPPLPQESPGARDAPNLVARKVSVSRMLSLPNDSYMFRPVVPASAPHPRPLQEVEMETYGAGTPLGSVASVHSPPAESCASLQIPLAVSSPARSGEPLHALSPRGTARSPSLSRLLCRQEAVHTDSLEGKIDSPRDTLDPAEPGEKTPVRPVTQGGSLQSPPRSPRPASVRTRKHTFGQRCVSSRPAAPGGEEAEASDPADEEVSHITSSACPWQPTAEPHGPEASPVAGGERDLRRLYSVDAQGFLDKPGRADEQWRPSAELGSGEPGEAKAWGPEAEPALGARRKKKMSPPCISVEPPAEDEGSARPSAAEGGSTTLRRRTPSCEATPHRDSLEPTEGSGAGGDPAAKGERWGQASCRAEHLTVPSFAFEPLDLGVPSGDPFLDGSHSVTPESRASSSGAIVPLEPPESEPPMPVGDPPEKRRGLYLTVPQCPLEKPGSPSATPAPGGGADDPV
PostGolgi yeast – growth inhibition of a yeast mutant, post-Golgi transport screen; 98,000 tested, 0.9% active; AID 739; inhibition, % at 10 µM; post-Golgi transport phenotypic cell assay;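 further: yeast cells grown in 1536-well plates; yeast grown about 18 h at 30C before absorbance read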
Pyk2 oligo antag – blocks oligomerization of human Pyk2 in cells | Q14289 | Q293 cells, Pyk2 FERM NanoBiT luminescence; active compounds read low | z-score (the deposit names both 25 µM and 10 µM) | 99,000 tested, 0.83% active;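 active means Z-score of -3 or lower, scaled per plate to the spread of control and sample wells; inactive means z-score above -3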;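 further: negative z-score means lost luminescence so less FERM oligomerization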
tolC growth inh – growth inhibitors of E. coli BW25113 tolC mutant. OD615. growth inhibition, % at 10 µM (by protocol). 65,000 tested, 2.2% active. AID 573;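 active means growth inhibition at or above a cutoff equal to the mean over every tested compound plus 3 SD, cut at about 60% in these data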;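 further: growth measured after 20 h incubation at 37 °C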
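test system = E. coli BW25113 ΔtolC::kan bacteria | medium = LB with kanamycin 50 µg/mL | signal = OD at 615 nm | schedule = 37 °C, 20 h exposure | evaluation = % inhibition of E. coli growth | compound dosing = one dose of 10 µM final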
Ecoli WT expand – E. coli BW25113 growth inhibition, expanded screen | growth inhibition, % at 100 µM | OD600 absorbance | 98,000 tested, 0.15% active;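 active means growth inhibition above about 50% at one test dose, limit read from the data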;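 further: growth measured after 20 h incubation at 37 °C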
* hit, by the source's call. Shown are actives, neighbours in structure and some others; about 8.7% of the full set was active somewhere. Unless noted, no stated cut-off is given here; in the data, active means inhibition above about 30%; inactive means the rest.

Results for O=C(C1CCC(Cn2c(=S)[nH]c3ccccc3c2=O)CC1)N1CCN(c2ccccc2)CC1 (stereo not drawn) ?
Cav3 T inh: -4.66*; Pyk2 oligo antag: -0.27; tolC growth inh: 8.8

Results for Nn1c(CN2CCCCC2)nc2ccccc2c1=O ?
PostGolgi ctrl: 30.8*; Cav3 T inh: 0.399; PostGolgi yeast: -2.0; Pyk2 oligo antag: 0.02; tolC growth inh: -10.1; Ecoli WT expand: 0.0

What do the screens show for `CCc1cccc(NC(=O)Cn2cccc2)c1`?
PostGolgi ctrl: 9.8; Cav3 T inh: 0.131; PostGolgi yeast: -3.2; Pyk2 oligo antag: -0.79; tolC growth inh: -2.7; Ecoli WT expand: -11.0

How did COc1ccccc1C(=O)N(Cc1nc(-c2ccc(Cl)cc2)no1)C(C)C do in these assays?
PostGolgi ctrl: 32.4*; Cav3 T inh: -3.17; PostGolgi yeast: 2.0; tolC growth inh: 20.2; Ecoli WT expand: -1.0

How did CCOc1ccc(N(CC(=O)NC2CCCCC2)C(=O)CSc2nnc(COc3ccccc3)o2)cc1 do in these assays?
Cav3 T inh: -4.34*; Pyk2 oligo antag: 0.28

What do the screens show for `O=C1c2ccccc2C(Nc2ccc(F)c(Cl)c2)N1c1ccccn1` (stereo not drawn)?
PostGolgi ctrl: 20.0; Cav3 T inh: -1.95; PostGolgi yeast: -1.8; tolC growth inh: 1.8; Ecoli WT expand: 8.0

How did c1ccc(-c2nc(-n3nc4ccccc4n3)nc3ccccc23)cc1 do in these assays?
PostGolgi ctrl: 77.7*; Cav3 T inh: 0.655; PostGolgi yeast: 9.9; Pyk2 oligo antag: -2.56; Ecoli WT expand: 2.0

Results for CC1CC2=C(NC(=S)NC2c2ccc(F)cc2)/C(=C/c2ccc(F)cc2)C1 (stereo not drawn) ?
PostGolgi ctrl: 38.9*; Cav3 T inh: -2.19; PostGolgi yeast: -2.5; Pyk2 oligo antag: -0.67; Ecoli WT expand: -8.0

Results for CCc1ccccc1NC(=O)CSc1nc2n[nH]c(C)c2c(=N)n1-c1cccc(OC)c1 ?
Cav3 T inh: -1.93; Pyk2 oligo antag: -2.2

Results for CC(C)(C)OC(=O)N1Cc2ccccc2C[C@H]1C(=O)O ?
PostGolgi ctrl: 1.5; Cav3 T inh: 1.49; PostGolgi yeast: 6.6; Pyk2 oligo antag: 1.11; tolC growth inh: -11.7; Ecoli WT expand: 5.0

What do the screens show for `CCOC(=O)C(NC(=O)OC(C)C)(Nc1nccs1)C(F)(F)F` (stereo not drawn)?
PostGolgi ctrl: 10.5; Cav3 T inh: 0.0192; PostGolgi yeast: -7.3; Pyk2 oligo antag: 0.07; tolC growth inh: -27.4; Ecoli WT expand: 0.0

How did CC(C)N(Cc1nc(-c2ccc(Cl)cc2)no1)C(=O)CCCN1C(=O)c2ccccc2C1=O do in these assays?
PostGolgi ctrl: 40.3*; Cav3 T inh: -5.01*; PostGolgi yeast: 3.4; tolC growth inh: -7.3; Ecoli WT expand: -18.0

Results for COc1ccc(N2CCN(CCCn3c(=S)[nH]c4ncccc4c3=O)CC2)cc1 ?
PostGolgi ctrl: 9.5; Cav3 T inh: 1.4; PostGolgi yeast: 15.5; Pyk2 oligo antag: 0.4; Ecoli WT expand: -7.0

Results for CC1CCc2cc(F)ccc2N1C(=O)CSc1nnc2c(n1)[nH]c1ccc(F)cc12 (stereo not drawn) ?
PostGolgi ctrl: 5.3; Cav3 T inh: -1.69; PostGolgi yeast: 1.7; Pyk2 oligo antag: -2.32; Ecoli WT expand: 3.0

How did O=C1c2ccccc2C(=O)N1CCc1nc(-c2ccc(Cl)cc2)no1 do in these assays?
PostGolgi ctrl: 27.0; Cav3 T inh: 0.822; PostGolgi yeast: -6.8; Pyk2 oligo antag: -0.61; Ecoli WT expand: -10.0

What do the screens show for `c1cnc2ccc(C(c3nnnn3C3CCCC3)N3CCN(c4nc5ccccc5s4)CC3)cc2c1` (stereo not drawn)?
PostGolgi ctrl: 3.3; Cav3 T inh: -3.86*; PostGolgi yeast: 4.7; Pyk2 oligo antag: -1.73; tolC growth inh: 12.9; Ecoli WT expand: -10.0

Results for COC(=O)C[C@H]1c2cc(C(F)(F)F)ccc2S(=O)(=O)N1C1CCCC1 ?
Cav3 T inh: 0.0838

What do the screens show for `Cc1nc(CS(=O)(=O)c2ccc(Cl)cc2)cc(Sc2ccccc2Cl)n1`?
PostGolgi ctrl: 17.6; Cav3 T inh: -4.49*; PostGolgi yeast: 9.3; Pyk2 oligo antag: -0.1; Ecoli WT expand: -8.0

How did CC(=O)c1cccc(NC(=O)C(OC(=O)/C=C/c2ccc3c(c2)OCO3)c2ccccc2)c1 (stereo not drawn) do in these assays?
PostGolgi ctrl: -1.8; Cav3 T inh: -2.63; PostGolgi yeast: -6.8; Pyk2 oligo antag: 0.55; Ecoli WT expand: -19.0

What do the screens show for `O=C(c1ccccc1[N+](=O)[O-])N1CCC(Cc2ccccc2)CC1`?
PostGolgi ctrl: 4.0; Cav3 T inh: 1.11; PostGolgi yeast: -1.0; Pyk2 oligo antag: -0.08; Ecoli WT expand: 6.0

How did OC1CCN(C(c2ccc3ncccc3c2)c2nnnn2C2CCCCC2)CC1 (stereo not drawn) do in these assays?
PostGolgi ctrl: 9.9; Cav3 T inh: -0.962; PostGolgi yeast: -0.4; Pyk2 oligo antag: -0.01; tolC growth inh: -9.6; Ecoli WT expand: -5.0

What do the screens show for `CC1CN=C(N(Cc2ccccc2)C(=O)Nc2ccccc2)S1` (stereo not drawn)?
PostGolgi ctrl: 14.1; Cav3 T inh: -8.43*; PostGolgi yeast: 20.3; Pyk2 oligo antag: -0.01; Ecoli WT expand: 6.0

Results for S=C(NCc1ccccc1)NCC1COc2ccccc2O1 (stereo not drawn) ?
PostGolgi ctrl: 5.0; Cav3 T inh: -4.53*; PostGolgi yeast: -4.2; Pyk2 oligo antag: -0.3; Ecoli WT expand: 16.0

Results for O=C(COc1c(F)c(F)c(C(F)(F)F)c(F)c1F)Nc1ccc(N2CCOCC2)c(Cl)c1 ?
PostGolgi ctrl: 13.8; PostGolgi yeast: -2.1; Pyk2 oligo antag: -0.5; tolC growth inh: 100.0*; Ecoli WT expand: -21.0

How did Oc1c(C(c2cccs2)N2CCN(c3cccc(Cl)c3)CC2)sc2ncnn12 (stereo not drawn) do in these assays?
PostGolgi ctrl: 2.2; Cav3 T inh: -1.78; PostGolgi yeast: 4.4; tolC growth inh: 100.0*; Ecoli WT expand: 3.0

Results for C/C(=N\N=C(/N)SC1CC(=O)N(c2ccc(Cl)cc2)C1=O)c1cccs1 (stereo not drawn) ?
PostGolgi ctrl: 8.9; Cav3 T inh: -1.78; PostGolgi yeast: -5.5; Pyk2 oligo antag: 0.28; Ecoli WT expand: -10.0

How did Clc1ccc(Nc2ncnc3ccc(Br)cc23)cc1 do in these assays?
PostGolgi ctrl: 33.1*; Cav3 T inh: -2.24; PostGolgi yeast: -2.7; Pyk2 oligo antag: -2.62; Ecoli WT expand: -5.0

What do the screens show for `CC(=O)OC1CCC2(C)C(COc3ccc4ccc(=O)oc4c3)C(C)(O)CCC2C1(C)C` (stereo not drawn)?
PostGolgi ctrl: 13.3; Cav3 T inh: -3.42; PostGolgi yeast: -14.9; Pyk2 oligo antag: -3.31*; Ecoli WT expand: -10.0

How did CCOC(=O)c1nc[nH]c1C do in these assays?
PostGolgi ctrl: -3.8; Cav3 T inh: -0.254; PostGolgi yeast: 1.3; Pyk2 oligo antag: 0.88; Ecoli WT expand: -2.0

Results for COc1ccc(CNC(=O)c2ccc(NS(=O)(=O)c3c(C)noc3C)cc2)cc1 ?
PostGolgi ctrl: 31.1*; Cav3 T inh: -3.87; PostGolgi yeast: 5.7; Pyk2 oligo antag: -0.17; tolC growth inh: 21.9; Ecoli WT expand: -3.0

How did Nc1cc(-c2ccccc2)nn1S(=O)(=O)c1ccc(F)cc1 do in these assays?
PostGolgi ctrl: 14.9; Cav3 T inh: -7.2*; PostGolgi yeast: -4.9; Ecoli WT expand: 11.0
